Test results published in ChEMBL document CHEMBL1132377 (J Med Chem, 1999).
Values after ≈ are worked out from the molar mass of the structure shown.

Tests used:
[1] = target: T1, Peptidyl-prolyl cis-trans isomerase FKBP1A (Homo sapiens, UniProt P62942); experiment: Compound was evaluated for its inhibitory effect on human FK506 binding protein 12 by means of protease-coupled PPIase assay
In short: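 Recombinant hFKBP12 (14 nM) preincubated ≥5 min with effectors (0.01–200 μM, diluted from DMSO stocks, organic solvent usually below 0.1% v/v) in 35 mM HEPES pH 7.8. Reaction started with Suc-Ala-Phe-Pro-Phe-pNA (24.0 μM); α-chymotrypsin (410 μg/mL) as isomer-specific protease; 4-nitroaniline release read at 390 nm, 10 °C. First-order k_enz derived; IC50 from concentration dependence; mean ± SD of three determinations.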

L929 = experiment: Cytotoxicity against mouse L-929 fibroblast cell line, by means of standard proliferation assay; format: functional, cell-based
K562 = experiment: Cytotoxicity against […] leukemic cell line, by means of standard proliferation assay; format: functional, cell-based; conditions: Homo sapiens
Rattus norvegicus [2] = experiment: Effect on Axonal Regeneration following sciatic nerve neurotomy at a dose of 1 mg/kg after 10 weeks; format: functional
In short: (§1)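 Sciatic nerve of left hind leg lesioned (neurotomy) in 4-month-old female HAN:Wist rats under intramuscular Rompun (16 mg/kg)/Ketavet (125 mg/kg) anesthesia. Functional recovery scored from walking behavior. EDL muscle weights of the lesioned left limb and the unlesioned right limb compared, with weights related to protein concentration. Weight differences expressed as percentages relative to placebo; mean ± SD of n animals.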

Rattus norvegicus [3] = experiment: Weight difference between EDL muscles of axotomized left hind limbs and corresponding right controls 10 weeks (dose=1 mg/kg); format: functional, Muscle tissue; in short: as §1
[4] = Inhibition constant(Ki) for inhibition of PPIase activity of human Cyclophilin 18 (Conc=2 nM)
In short: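 hCyp18 was expressed recombinantly in E. coli and assayed for PPIase activity with α-chymotrypsin 410 μg/mL and Suc-Ala-Phe-Pro-Phe-pNA 24.0 μM. It was preincubated at least 5 min with 0.01–200 μM inhibitor in 35 mM HEPES pH 7.8. 4-Nitroaniline was monitored at 390 nm, 10 °C, and constants were obtained by competitive nonlinear fit.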

[5] = Inhibition constant(Ki) for inhibition of PPIase activity of Escherichia coli trigger factor (Conc=12 nM) of FKBPs family
In short: (§2)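 Protease-coupled PPIase assay with α-chymotrypsin 410 μg/mL and Suc-Ala-Phe-Pro-Phe-pNA 24.0 μM. Enzyme was preincubated at least 5 min with inhibitor (0.01–200 μM) in 35 mM HEPES pH 7.8, DMSO usually below 0.1%. 4-Nitroaniline release was read at 390 nm, 10 °C, and first-order k_enz derived. Ki came from nonlinear competitive-inhibition fit; mean ± SD of three.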

[6] = target: Peptidyl-prolyl cis-trans isomerase NIMA-interacting 1 (Homo sapiens, UniProt Q13526); experiment: Inhibition constant(Ki) for inhibition of PPIase activity of human Peptidyl-prolyl cis-trans isomerase NIMA-interacting 1 (Conc=4 nM) of Parvulins family
In short: (§3)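 PPIase assay coupled to trypsin 210 μg/mL, using Suc-Ala-Phe-Pro-Arg-pNA 34.0 μM (SlyD) or Ac-Ala-Ala-Ser(P)-Pro-Arg-pNA 26.0 μM (hPin1). Enzyme was preincubated at least 5 min with inhibitor (0.01–200 μM) in 35 mM HEPES pH 7.8. Absorbance at 390 nm was followed at 10 °C, and first-order catalytic rate constants were fitted to a competitive model.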

[7] = Inhibition constant(Ki) for inhibition of PPIase activity of Escherichia coli SlyD (Conc=2 uM) of FKBPs family; in short: as §3
[8] = Inhibition constant(Ki) for inhibition of PPIase activity of Escherichia coli FK506 binding protein 26 (Conc=1 uM) of FKBPs family; in short: as §2
[9] = target: T1, Peptidyl-prolyl cis-trans isomerase FKBP1A; experiment: Inhibition constant(Ki) for inhibition of PPIase activity of human FK506 binding protein 12 (Conc=14 nM) of FKBPs family; in short: as §2
[10] = Inhibition constant(Ki) for inhibition of PPIase activity of Escherichia coli parvulin (Conc=6 nM) of Parvulins sfamily
Rattus norvegicus [11] = experiment: Effect on Axonal Regeneration following sciatic nerve neurotomy at a dose of 30 mg/kg after 8 weeks; format: functional
In short: (§4)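 Left sciatic nerve cut (neurotomy) in 4-month-old female HAN:Wist rats under intramuscular Rompun/Ketavet anaesthesia. A single 30 mg/kg dose was applied at the lesion site. Walking behaviour was scored up to 8 or 10 weeks after surgery. Values are % increase in rate of functional recovery versus placebo-treated rats, given as mean ± SD of n animals.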

Rattus norvegicus [12] = experiment: Effect on Axonal Regeneration following sciatic nerve neurotomy at a dose of 30 mg/kg after 10 weeks; format: functional; in short: as §4
Rattus norvegicus [13] = experiment: Weight difference between EDL muscles of axotomized left hind limbs and corresponding right controls 10 weeks (dose=30 mg/kg); format: functional, Muscle tissue
In short: (§5)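 Female HAN:Wist rats (4 months old) underwent left sciatic neurotomy with 30 mg/kg given locally at the lesion. EDL muscles were taken at 8 or 10 weeks and weighed relative to protein concentration. The % weight difference, lesioned left versus intact right limb, was expressed relative to placebo controls. Values are mean ± SD of n animals.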

Rattus norvegicus [14] = experiment: Weight difference between EDL muscles of axotomized left hind limbs and corresponding right controls 8 weeks (dose=30 mg/kg); format: functional, Muscle tissue; in short: as §5

T1 sequence (P62942 whole entry): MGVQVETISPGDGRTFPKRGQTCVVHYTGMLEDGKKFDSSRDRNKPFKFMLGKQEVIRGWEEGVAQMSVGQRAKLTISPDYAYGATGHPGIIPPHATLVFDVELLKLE
Chain of Peptidyl-prolyl cis-trans isomerase NIMA-interacting 1 (Q13526 whole entry): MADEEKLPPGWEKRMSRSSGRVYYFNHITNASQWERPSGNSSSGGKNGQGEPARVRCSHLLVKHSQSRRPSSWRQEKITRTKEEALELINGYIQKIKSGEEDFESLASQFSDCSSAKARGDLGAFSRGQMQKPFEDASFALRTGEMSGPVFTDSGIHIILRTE

With `C[C@@H]1C[C@@H]([C@H](O)CC2CC(=O)N(C)C(=O)C2)C(=O)[C@@H](C)C1` the IC50 [1] was 124 µM, the IC50 (L929) was > 200 µg/mL and the IC50 (K562) was 133 µg/mL (≈ 449 µM).
With `C[C@@H]1C[C@@H]([C@H](O)CC2CC(=O)N(Cc3ccccc3)C(=O)C2)C(=O)[C@@H](C)C1` the IC50 [1] was 117 µM, the IC50 (L929) was 135 µg/mL (≈ 364 µM) and the IC50 (K562) was 81.6 µg/mL (≈ 220 µM).
For `C[C@@H]1C[C@@H]([C@H](O)CC2CC(=O)N(CC(N)=O)C(=O)C2)C(=O)[C@@H](C)C1`, the IC50 [1] was 21.6 µM, the IC50 (L929) was 5.3 µg/mL (≈ 15.7 µM) and the IC50 (K562) was 4.6 µg/mL (≈ 13.6 µM).
For `CCOC(=O)CN1C(=O)CC(C[C@@H](OC(=O)NC23C[C@H]4C[C@@H](C2)C[C@@H](C3)C4)[C@@H]2C[C@@H](C)C[C@H](C)C2=O)CC1=O`, the IC50 [1] was > 200 µM.
`CCOC(=O)CCCN1C(=O)CC(C[C@@H](O)[C@@H]2C[C@@H](C)C[C@H](C)C2=O)CC1=O` showed an IC50 [1] of 22.3 µM, an IC50 (L929) of 145 µg/mL (≈ 366 µM) and an IC50 (K562) of 109 µg/mL (≈ 276 µM).
Compound `C=CC[C@@H]1/C=C(\C)C[C@H](C)C[C@H](OC)[C@H]2O[C@@](O)(C(=O)C(=O)N3CCCC[C@H]3C(=O)O[C@H](/C(C)=C/[C@@H]3CC[C@@H](O)[C@H](OC)C3)[C@H](C)[C@@H](O)CC1=O)[C@H](C)C[C@@H]2OC` [TACROLIMUS ANHYDROUS] has a Walking behaviour (Rattus norvegicus [2]) of 100% and a Weight difference (Rattus norvegicus [3]) of 18%.
Compound `C[C@@H]1C[C@@H]([C@H](O)CC2CC(=O)N(Cc3ccc(C#N)cc3)C(=O)C2)C(=O)[C@@H](C)C1` has an IC50 [1] of 68.2 µM, an IC50 (L929) of 1.4 µg/mL (≈ 3.53 µM) and an IC50 (K562) of 0.8 µg/mL (≈ 2.02 µM).
With `C[C@@H]1C[C@@H]([C@H](O)CC2CC(=O)NC(=O)C2)/C(=N\O)[C@@H](C)C1` the IC50 [1] was 177 µM, the IC50 (L929) was 86.9 µg/mL (≈ 293 µM) and the IC50 (K562) was 116 µg/mL (≈ 393 µM).
With `CC(=O)O[C@H](CC1CC(=O)NC(=O)C1)[C@@H]1C[C@@H](C)C[C@H](C)C1=O` the IC50 [1] was > 200 µM, the IC50 (L929) was 9.3 µg/mL (≈ 28.8 µM) and the IC50 (K562) was 1.1 µg/mL (≈ 3.4 µM).
In the case of `C[C@@H]1C[C@@H]([C@H](O)CC2CC(=O)NC(=O)C2)C(=O)[C@@H](C)C1` [CYCLOHEXIMIDE], the Ki [4] is reported as > 200 µM, the Ki [5] is reported as > 200 µM and the IC50 [1] is reported as 3.6 µM. For the same compound, the Ki [6] was > 200 µM, the Ki [7] was > 200 µM and the IC50 (L929) was < 0.39 µg/mL. The Ki [8] was 10.3 µM, the Ki [9] was 3.4 µM and the IC50 (K562) was < 0.39 µg/mL. It also gave a Ki [10] of 187 µM.
Compound `CCOC(=O)CN1C(=O)CC(C[C@@H](O)[C@@H]2C[C@@H](C)C[C@H](C)C2=O)CC1=O` has an IC50 [1] of 4.4 µM, a Walking behaviour (Rattus norvegicus [11]) of 46% and a Walking behaviour (Rattus norvegicus [12]) of 14%. It also gave an IC50 (L929) of 76.7 µg/mL (≈ 209 µM), a Weight difference (Rattus norvegicus [13]) of 13% and a Weight difference (Rattus norvegicus [14]) of 20%. The IC50 (K562) was 64.9 µg/mL (≈ 177 µM).
